# Measurements: ChEMBL document CHEMBL1123822, “Lysosomotropic agents. 7. Broad-spectrum antifungal activity of lysosomotropic detergents” (1987)
# Key:
# Type in all cases: functional
# [1] = tested on: Candida albicans; assay: The compound was tested for antifungal activity against Candida albicans MY1058 using agar dilution assay
# Method in brief: (§1)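 Standardized agar dilution in Kimmig agar with 5% glycerol. Lysosomotropic detergents solubilized in 10% Me₂SO. Twofold serial dilutions in sterile distilled water gave final agar concentrations of 128 to 0.06 μg/mL. Stated error ±1 dilution stage.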
# [2] = tested on: Saccharomyces cerevisiae; assay: The compound was evaluated for mean zone diameter (inhibition) against yeast at the concentration of 500 ug/mL
# Method in brief: (§2)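 Disk diffusion: drug in methanol spotted on 6.2 mm paper disks (25 μL/disk), dried at room temperature, laid on seeded agar, rewet with 25 μL 10% aqueous Me₂SO; zones read after overnight incubation. Unbuffered acidic media (pH ca. 4.5–5.6). Panel of 21 yeasts and 21 filamentous fungi; zones of 0 mm excluded from means.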
# [3] = tested on: Penicillium italicum; assay: The compound was tested for antifungal activity against Penicillium italicum MF2819 using agar dilution assay
# Method in brief: (§3)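 Standardized agar dilution on Kimmig agar with 5% glycerol. Detergents solubilized in 10% Me2SO; desoxycholate-stabilized amphotericin B diluted and titrated in sterile distilled water. Twofold dilutions in sterile distilled water gave final agar concentrations of 128 to 0.06 μg/mL. Error limit ±1 dilution stage.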
# [4] = tested on: Candida tropicalis; assay: The compound was tested for antifungal activity against Candida tropicalis MY1011 using agar dilution assay; method in brief: as §3
# [5] = tested on: Nakaseomyces glabratus; assay: The compound was tested for antifungal activity against Torulopsis glabrata MY1059 using agar dilution assay; method in brief: as §3
# [6] = tested on: Saccharomyces cerevisiae; assay: The compound was evaluated for mean zone diameter (inhibition) against yeast at the concentration of 125 ug/mL
# Method in brief: (§4)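 Filter-paper disk diffusion (6.2 mm disks) with drug in methanol at the stated level, 25 μL per disk. Disks were air-dried at room temperature, laid on seeded agar, rewet with 25 μL 10% aqueous Me₂SO and incubated overnight. Media were unbuffered, pH ca. 4.5–5.6. The panel was 21 yeasts and 21 filamentous fungi. Zones of 0 mm were excluded from means.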
# [7] = tested on: Candida parapsilosis; assay: The compound was tested for antifungal activity against Candida parapsilosis MY1009 using agar dilution assay; conditions: Lodderomyces parapsilosis; method in brief: as §1
# [8] = tested on: Candida albicans; assay: The compound was tested for antifungal activity against Candida stellatoidea MY1017 using agar dilution assay; method in brief: as §3
# [9] = tested on: Diutina rugosa; assay: The compound was tested for antifungal activity against Candida rugosa MY1022 using agar dilution assay; method in brief: as §1
# [10] = tested on: Fungi; assay: The compound was evaluated for mean zone diameter (inhibition) against yeast at the concentration of 1000 ug/mL; method in brief: as §2
# [11] = tested on: Candida albicans; assay: The compound was tested for antifungal activity against Candida albicans My1029 using agar dilution assay; method in brief: as §1
# [12] = tested on: Saccharomyces cerevisiae; assay: The compound was evaluated for mean zone diameter (inhibition) against yeast at the concentration of 250 ug/mL; method in brief: as §4
# [13] = tested on: Candida albicans; assay: The compound was tested for antifungal activity against Candida albicans MY1055 using agar dilution assay; method in brief: as §1
# [14] = tested on: Meyerozyma guilliermondii; assay: The compound was tested for antifungal activity against Candida guilliermondii MY1019 using agar dilution assay; method in brief: as §1
# [15] = tested on: Cryptococcus neoformans; assay: The compound was tested for antifungal activity against Cryptococcus neoformans MY1146 using agar dilution assay; method in brief: as §3
# [16] = tested on: Aspergillus fumigatus; assay: The compound was tested for antifungal activity against Aspergillus fumigatus MF4839 using agar dilution assay; method in brief: as §1
# [17] = tested on: Candida albicans; assay: The compound was tested for antifungal activity against Candida albicans MY1013 using agar dilution assay; method in brief: as §1
# [18] = tested on: Candida parapsilosis; assay: The compound was tested for antifungal activity against Candida parapsilosis MY1010 using agar dilution assay; conditions: Lodderomyces parapsilosis; method in brief: as §1
# [19] = tested on: Cryptococcus neoformans; assay: The compound was tested for antifungal activity against Cryptococcus neoformans MY1051 using agar dilution assay; method in brief: as §3
# [20] = tested on: Candida tropicalis; assay: The compound was tested for antifungal activity against Candida tropicalis MY1012 using agar dilution assay; method in brief: as §3
# [21] = tested on: Pichia kudriavzevii; assay: The compound was tested for antifungal activity against Candida krusei MY1020 using agar dilution assay; method in brief: as §1
# [22] = tested on: Candida albicans; assay: The compound was tested for antifungal activity against Candida albicans MY0992 using agar dilution assay; method in brief: as §1
# [23] = tested on: Saccharomyces cerevisiae; assay: The compound was tested for antifungal activity against Saccharomyces cerevisiae MY1027 using agar dilution assay; method in brief: as §3
# [24] = tested on: Aspergillus flavus; assay: The compound was tested for antifungal activity against Aspergillus flavus MF0383 using agar dilution assay; method in brief: as §1
# [25] = tested on: Kluyveromyces marxianus; assay: The compound was tested for antifungal activity against Candida pseudotropicalis MY1040 using agar dilution assay; method in brief: as §1
# [26] = tested on: Penicillium; assay: The compound was evaluated for zone inhibition against Penicillium sp (MF5020) using disk diffusion assay; 21 Fuzzy edges
# Method in brief: (§5)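 Filter-paper disks (6.2 mm) loaded with 25 μL of a 250 μg/mL methanol solution, dried at room temperature, laid on seeded agar and rewet with 25 μL 10% aqueous Me₂SO. Media were unbuffered, pH ca. 4.5–5.6: potato dextrose agar for filamentous fungi, sabouraud dextrose agar for yeasts, unless noted. Inhibition zone diameter read after overnight incubation, ±1 mm. Zone edges scored fuzzy, slightly hazy, hazy or very hazy.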
# [27] = tested on: Saccharomyces cerevisiae; assay: The compound was evaluated for mean zone diameter (inhibition) against yeast at the concentration of 62.5 ug/mL; method in brief: as §4
# [28] = tested on: Trichoderma viride; assay: The compound was evaluated for zone inhibition against Trichoderma lignorum (MF3560) using disk diffusion assay; 24 Fuzzy edges; method in brief: as §5
# [29] = tested on: Nakaseomyces glabratus; assay: The compound was evaluated for zone inhibition against Torulopsis glabrata MY1062 using disk diffusion assay; method in brief: as §5
# [30] = tested on: Papiliotrema laurentii; assay: The compound was evaluated for zone inhibition against Cryptococcus laurentii MY1077 using disk diffusion assay; 22 Fuzzy edges; method in brief: as §5
# [31] = tested on: Saccharomyces cerevisiae; assay: The compound was evaluated for zone inhibition against Saccharomyces cerevisiae MY410 using disk diffusion assay; 9 Fuzzy edges; method in brief: as §5
# [32] = tested on: Trichoderma; assay: The compound was evaluated for zone inhibition against Trichoderma sp (MF4064) using disk diffusion assay; method in brief: as §5
# [33] = tested on: Rhizomucor miehei; assay: The compound was evaluated for zone inhibition against Rhizomucor miehei (MF4784) using disk diffusion assay; method in brief: as §5
# [34] = tested on: Naganishia albida; assay: The compound was evaluated for zone inhibition against Cryptococcus albidus MY1070 using disk diffusion assay; 23 Fuzzy edges
# Method in brief: (§6)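 Disk diffusion: 25 μL of 250 μg/mL drug in methanol on 6.2 mm paper disks, dried at room temperature, placed on seeded agar and rewet with 25 μL 10% aqueous Me₂SO. Zones were read after overnight incubation, ±1 mm. Media were unbuffered, pH ca. 4.5–5.6: potato dextrose agar for filamentous fungi, Sabouraud dextrose for yeasts, unless YNB (76 mM ammonium sulfate, sole nitrogen source) or YED is named. Zone edges were scored fuzzy, slightly hazy, hazy or very hazy.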
# [35] = tested on: Fusarium oxysporum; assay: The compound was evaluated for zone inhibition against Fusarium oxysporum (MF4014) using disk diffusion assay; method in brief: as §5
# [36] = tested on: Kluyveromyces marxianus; assay: The compound was evaluated for zone inhibition against Kluyveromyces fragilis MY1113 using disk diffusion assay; 13 Fuzzy edges; method in brief: as §5
# [37] = tested on: Candida tropicalis; assay: The compound was evaluated for zone inhibition against Candida tropicalis MY1012 using disk diffusion assay; 25 Fuzzy edges; method in brief: as §6
# [38] = tested on: Papiliotrema laurentii; assay: The compound was evaluated for zone inhibition against Cryptococcus laurentii MY1074 using disk diffusion assay; 16 slightly hazy; method in brief: as §5
# [39] = tested on: Phoma; assay: The compound was evaluated for zone inhibition against Phoma sp (MF4332) using disk diffusion assay; 23 Fuzzy edges; method in brief: as §5
# [40] = tested on: Cephalosporium; assay: The compound was evaluated for zone inhibition against Cephalosporium sp (MF4641) using disk diffusion assay; method in brief: as §6
# [41] = tested on: Cercospora beticola; assay: The compound was evaluated for zone inhibition against Cercospora beticola (MF4608) using disk diffusion assay; 22 Fuzzy edges; method in brief: as §6
# [42] = tested on: Saccharomyces cerevisiae; assay: The compound was evaluated for zone inhibition against Saccharomyces cerevisiae YED MY34 using disk diffusion assay; method in brief: as §5
# [43] = tested on: Ustilago maydis; assay: The compound was evaluated for zone inhibition against Ustilago zeae (MF1996) using disk diffusion assay; 28 Fuzzy edges; method in brief: as §5
# [44] = tested on: Penicillium; assay: The compound was evaluated for zone inhibition against Penicillium sp (MF5014) using disk diffusion assay; 22 Fuzzy edges; method in brief: as §5
# [45] = tested on: Penicillium; assay: The compound was evaluated for zone inhibition against Penicillium sp (MF5016) using disk diffusion assay; 25 Fuzzy edges; method in brief: as §5
smiles,measurement,setting,value
CC(=O)N1CCN(c2ccc(OCC3COC(Cn4ccnc4)(c4ccc(Cl)cc4Cl)O3)cc2)CC1 (stereo not drawn) [KETOCONAZOLE],MIC,[1],0.5 µg/mL
same,Inhibition zone,[2],24.8 mm
same,MIC,[3],1 µg/mL
same,MIC,[4],1 µg/mL
same,MIC,[5],1 µg/mL
same,Inhibition zone,[6],20.6 mm
same,MIC,[7],4 µg/mL
same,MIC,[8],0.5 µg/mL
same,MIC,[9],0.5 µg/mL
same,Inhibition zone,[10],27.2 mm
same,MIC,[11],0.5 µg/mL
same,Inhibition zone,[12],23.3 mm
same,MIC,[13],0.5 µg/mL
same,MIC,[14],0.5 µg/mL
same,MIC,[15],0.5 µg/mL
same,MIC,[16],1 µg/mL
same,MIC,[17],0.5 µg/mL
same,MIC,[18],2 µg/mL
same,MIC,[19],0.25 µg/mL
same,MIC,[20],> 128 µg/mL
same,MIC,[21],1 µg/mL
same,MIC,[22],1 µg/mL
same,MIC,[23],0.5 µg/mL
same,MIC,[24],1 µg/mL
same,MIC,[25],1 µg/mL
CCCCCCCCCCCCn1ccnc1,Inhibition zone,[26],21 mm
same,MIC,[1],32 µg/mL
same,MIC,[3],4 µg/mL
same,MIC,[4],32 µg/mL
same,MIC,[5],16 µg/mL
same,Inhibition zone,[6],15.8 mm
same,Inhibition zone,[27],14.4 mm
same,MIC,[7],32 µg/mL
same,MIC,[8],16 µg/mL
same,Inhibition zone,[28],24 mm
same,Inhibition zone,[29],11 mm
same,MIC,[9],32 µg/mL
same,Inhibition zone,[30],22 mm
same,MIC,[11],32 µg/mL
same,Inhibition zone,[12],16.8 mm
same,Inhibition zone,[31],9 mm
same,Inhibition zone,[32],18 mm
same,MIC,[13],32 µg/mL
same,Inhibition zone,[33],15 mm
same,Inhibition zone,[34],23 mm
same,MIC,[14],16 µg/mL
same,Inhibition zone,[35],18 mm
same,MIC,[15],4 µg/mL
same,Inhibition zone,[36],13 mm
same,Inhibition zone,[37],25 mm
same,Inhibition zone,[38],16 mm
same,MIC,[16],16 µg/mL
same,Inhibition zone,[39],23 mm
same,MIC,[17],16 µg/mL
same,Inhibition zone,[40],13 mm
same,MIC,[18],16 µg/mL
same,MIC,[19],4 µg/mL
same,MIC,[20],8 µg/mL
same,Inhibition zone,[41],22 mm
same,MIC,[21],32 µg/mL
same,MIC,[22],32 µg/mL
same,MIC,[23],8 µg/mL
same,MIC,[24],16 µg/mL
same,Inhibition zone,[42],15 mm
same,Inhibition zone,[43],28 mm
same,Inhibition zone,[44],22 mm
same,MIC,[25],16 µg/mL
same,Inhibition zone,[45],25 mm
